Measurements published in ChEMBL document CHEMBL4219118, “Cathepsin B inhibitors: Further exploration of the nitroxoline core” (Bioorg Med Chem Lett, 2018).
Active and inactive are the calls of the source. No cut-off for these calls is given here.

How the values were obtained:
Cathepsin B [1] = target: T1, Cathepsin B (Homo sapiens, UniProt P07858); assay: Mixed inhibition of recombinant human cathepsin B endopeptidase activity assessed as inhibitory constant for enzyme-inhibitor complex using Z-Arg-Arg-AMC as substrate in presence of pH 6 phosphate buffer by fluorescence assay
Cathepsin B [2] = target: T1, Cathepsin B; assay: Non-competitive inhibition of recombinant human cathepsin B exopeptidase activity assessed as inhibitory constant for enzyme-substrate-inhibitor complex using Abz-Gly-Ile-Val-Arg-Ala-Lys(Dnp)-OH as substrate in presence of pH 5 acetate buffer by fluorescence assay
Cathepsin B [3] = target: T1, Cathepsin B; assay: Mixed inhibition of recombinant human cathepsin B endopeptidase activity assessed as inhibitory constant for enzyme-substrate-inhibitor complex using Z-Arg-Arg-AMC as substrate in presence of pH 6 phosphate buffer by fluorescence assay
Cathepsin B [4] = target: T1, Cathepsin B; assay: Non-competitive inhibition of recombinant human cathepsin B exopeptidase activity assessed as inhibitory constant for enzyme-inhibitor complex using Abz-Gly-Ile-Val-Arg-Ala-Lys(Dnp)-OH as substrate in presence of pH 5 acetate buffer by fluorescence assay
Cathepsin B [5] = target: T1, Cathepsin B; assay: Mixed inhibition of recombinant human cathepsin B exopeptidase activity assessed as inhibitory constant for enzyme-substrate-inhibitor complex using Abz-Gly-Ile-Val-Arg-Ala-Lys(Dnp)-OH as substrate in presence of pH 5 acetate buffer by fluorescence assay
Cathepsin B [6] = target: T1, Cathepsin B; assay: Mixed inhibition of recombinant human cathepsin B exopeptidase activity assessed as inhibitory constant for enzyme-inhibitor complex using Abz-Gly-Ile-Val-Arg-Ala-Lys(Dnp)-OH as substrate in presence of pH 5 acetate buffer by fluorescence assay
Cathepsin B [7] = target: T1, Cathepsin B; assay: Non-competitive inhibition of recombinant human cathepsin B endopeptidase activity assessed as inhibitory constant for enzyme-inhibitor complex using Z-Arg-Arg-AMC as substrate in presence of pH 6 phosphate buffer by fluorescence assay
Cathepsin B [8] = target: T1, Cathepsin B; assay: Non-competitive inhibition of recombinant human cathepsin B endopeptidase activity assessed as inhibitory constant for enzyme-substrate-inhibitor complex using Z-Arg-Arg-AMC as substrate in presence of pH 6 phosphate buffer by fluorescence assay
Cathepsin B [9] = target: T1, Cathepsin B; assay: (§1) Inhibition of cathepsin B in human MCF-10A neoT cells assessed as proteolysis of extracellular membrane by measuring decrease in intracellular degradation of DQ-collagen 4 at 50 uM incubated for 2 hrs followed by DQ-collagen addition measured for 2 hrs by propidium iodide staining based flow cytometry relative to control; format: cell-based
Procedure, shortened: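 MCF-10A neoT cells (6 × 10⁴) treated with compound or DMSO. Intracellular DQ-collagen IV degradation measured by flow cytometry, with unlabeled cells as background. Reduction expressed versus DMSO. Mean of n = 3, run in duplicate.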

MCF-10A-neoT [10] = assay: Antiinvasive activity against human MCF10AneoT cells at 5 uM incubated for 1 hr measured every 15 mins for 72 hrs by real time xCELLigence assay relative to control; format: functional
Procedure, shortened: (§2)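 MCF-10A neoT cells (3 × 10⁴) seeded on Matrigel-coated (1 mg/mL) upper compartments of CIM-plates. Compound or DMSO (0.05%) added to growth medium in both upper and lower compartments. Invasion followed by impedance (cell index) for 72 h. Slopes (1/h) between 4 and 14 h converted to percentage invasion versus DMSO. Means of n = 2, each run in triplicate.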

Cathepsin B [11] = target: T1, Cathepsin B; assay: Inhibition of recombinant human cathepsin B exopeptidase activity assessed as residual activity at 50 uM using Abz-Gly-Ile-Val-Arg-Ala-Lys(Dnp)-OH as substrate in presence of pH 5 acetate buffer by fluorescence assay relative to control
Cathepsin B [12] = target: T1, Cathepsin B; assay: Inhibition of recombinant human cathepsin B endopeptidase activity assessed as residual activity at 50 uM using Z-Arg-Arg-AMC as substrate in presence of pH 6 phosphate buffer by fluorescence assay relative to control
Cathepsin B [13] = target: T1, Cathepsin B; assay: Competitive inhibition of recombinant human cathepsin B endopeptidase activity assessed as inhibitory constant for enzyme-inhibitor complex using Z-Arg-Arg-AMC as substrate in presence of pH 4.5 acetate buffer by fluorescence assay
Procedure, shortened: (§3)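 Recombinant cathepsin B endopeptidase activity assayed with the small substrate Z-Arg-Arg-AMC at pH 4.5. Acidic conditions chosen to shift the enzyme toward the closed (exopeptidase) conformation. Ki reported.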

Cathepsin B [14] = target: T1, Cathepsin B; assay: Inhibition of recombinant human cathepsin B endopeptidase activity assessed as inhibitory constant for enzyme-inhibitor complex using Z-Arg-Arg-AMC as substrate in presence of pH 4.5 acetate buffer by fluorescence assay; procedure, shortened: as §3
Cathepsin B [15] = target: T1, Cathepsin B; assay: Inhibition of recombinant human cathepsin B endopeptidase activity assessed as inhibitory constant for enzyme-substrate-inhibitor complex using Z-Arg-Arg-AMC as substrate in presence of pH 6 phosphate buffer by fluorescence assay
Cathepsin B [16] = target: T1, Cathepsin B; assay: Uncompetitive inhibition of recombinant human cathepsin B endopeptidase activity assessed as inhibitory constant for enzyme-substrate-inhibitor complex using Z-Arg-Arg-AMC as substrate in presence of pH 6 phosphate buffer by fluorescence assay
Cathepsin B [17] = target: T1, Cathepsin B; assay: Uncompetitive inhibition of recombinant human cathepsin B exopeptidase activity assessed as inhibitory constant for enzyme-substrate-inhibitor complex using Abz-Gly-Ile-Val-Arg-Ala-Lys(Dnp)-OH as substrate in presence of pH 5 acetate buffer by fluorescence assay
U-87 MG = assay: Cytotoxicity against human U87MG cells assessed as decrease in cell viability after 72 hrs by MTS assay; format: cell-based; settings: u-87mg atcc
MCF-10A-neoT [18] = assay: Cytotoxicity against human MCF10AneoT cells assessed as decrease in cell viability after 72 hrs by MTS assay; format: cell-based
Cathepsin B [19] = target: T1, Cathepsin B; assay: Inhibition of cathepsin B in human MCF-10A neoT cells assessed as proteolysis of extracellular membrane by measuring decrease in extracellular degradation of DQ-collagen 4 at 5 uM incubated for 6 hrs measured for 2 hrs by fluorescence based spectrofluorimetric assay relative to control; format: cell-based
Procedure, shortened: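 MCF-10A neoT cells (5 × 10⁴) incubated with DQ-collagen IV in the presence of compound or DMSO. Extracellular degradation product read by spectrofluorimetry. Mean of n = 3, six replicates per experiment.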

MCF-10A-neoT [20] = assay: Antiinvasive activity against human MCF10AneoT cells at 2.5 uM incubated for 1 hr measured every 15 mins for 72 hrs by real time xCELLigence assay relative to control; format: functional, cell-based; procedure, shortened: as §2
Cathepsin B [21] = target: T1, Cathepsin B; assay: as §1, with “25” for “50”; format: cell-based
Procedure, shortened: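 Intracellular DQ-collagen IV degradation in MCF-10A neoT cells (6 × 10⁴) treated with compound or DMSO, read by flow cytometry. Unlabeled cells served as background. Reduction in intracellular signal reported against DMSO as mean ± SEM, n = 3 experiments, each in duplicate.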

Procathepsin L = Procathepsin L (Homo sapiens, UniProt P07711); assay: Competitive inhibition of recombinant human cathepsin L expressed in Escherichia coli assessed as inhibitory constant for enzyme-inhibitor complex using Z-FR-AMC as substrate in presence of pH 6 phosphate buffer by fluorescence assay
Chain of Procathepsin L (P07711 whole entry): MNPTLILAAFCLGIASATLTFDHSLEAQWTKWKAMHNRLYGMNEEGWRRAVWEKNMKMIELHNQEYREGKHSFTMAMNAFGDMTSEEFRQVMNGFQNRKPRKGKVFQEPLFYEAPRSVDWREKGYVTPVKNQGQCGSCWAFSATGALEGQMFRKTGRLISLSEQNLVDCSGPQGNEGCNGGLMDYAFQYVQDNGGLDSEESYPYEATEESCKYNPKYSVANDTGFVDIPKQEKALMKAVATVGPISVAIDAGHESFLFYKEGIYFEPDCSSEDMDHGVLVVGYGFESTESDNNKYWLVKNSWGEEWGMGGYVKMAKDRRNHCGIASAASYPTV

Pro-cathepsin H [22] = target: T2, Pro-cathepsin H (Homo sapiens, UniProt P09668); assay: Non-competitive inhibition of human liver cathepsin H assessed as inhibitory constant for enzyme-inhibitor complex using R-AMC as substrate in presence of pH 6 phosphate buffer by fluorescence assay
T2 sequence (P09668 whole entry): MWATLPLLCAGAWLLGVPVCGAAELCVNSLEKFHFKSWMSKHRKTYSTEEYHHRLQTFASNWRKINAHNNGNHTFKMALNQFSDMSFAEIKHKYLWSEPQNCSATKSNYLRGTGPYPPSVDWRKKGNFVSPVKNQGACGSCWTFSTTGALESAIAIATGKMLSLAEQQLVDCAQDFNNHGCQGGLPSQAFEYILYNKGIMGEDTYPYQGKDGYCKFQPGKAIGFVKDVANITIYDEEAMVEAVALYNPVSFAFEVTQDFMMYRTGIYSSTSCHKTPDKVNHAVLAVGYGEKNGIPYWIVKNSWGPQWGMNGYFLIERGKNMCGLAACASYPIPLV

Cathepsin B [23] = target: T1, Cathepsin B; assay: Inhibition of cathepsin B in human MCF-10A neoT cells assessed as proteolysis of extracellular membrane by measuring decrease in extracellular degradation of DQ-collagen 4 at 2.5 uM incubated for 6 hrs measured for 2 hrs by fluorescence based spectrofluorimetric assay; format: cell-based
Procedure, shortened: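 MCF-10A neoT cells (5 × 10⁴) exposed to compound or DMSO vehicle control with DQ-collagen IV. Fluorescence of the extracellular cleavage product measured by spectrofluorimetry. Mean ± SEM of n = 3 experiments, each in six replicates.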

Pro-cathepsin H [24] = target: T2, Pro-cathepsin H; assay: Non-competitive inhibition of human liver cathepsin H assessed as inhibitory constant for enzyme-substrate-inhibitor complex using R-AMC as substrate in presence of pH 6 phosphate buffer by fluorescence assay

Ki (Cathepsin B [1]) [µM]	Ki (Cathepsin B [2]) [µM]	Ki (Cathepsin B [3]) [µM]	Ki (Cathepsin B [4]) [µM]	Ki (Cathepsin B [5]) [µM]	Ki (Cathepsin B [6]) [µM]	SMILES	further results
143	162	94	162	–	–	CC1CCN(C(=O)c2cc([N+](=O)[O-])c3cccnc3c2O)CC1	–
–	–	–	–	22	118	COCCCOc1cc(-c2ccc([N+](=O)[O-])c3cccnc23)ccc1OC	Ki (Cathepsin B [7]): 323 µM; Ki (Cathepsin B [8]): 323 µM
311	364	171	364	–	–	O=C(c1cc([N+](=O)[O-])c2cccnc2c1O)N1CCCCC1	–
–	–	–	–	–	–	CCCNC(=O)[C@H]1O[C@@H]1C(=O)N[C@H](C(=O)N1CCC[C@H]1C(=O)O)[C@@H](C)CC	inhibition (Cathepsin B [9]): inactive; Activity (MCF-10A-neoT [10]): 40%
–	–	–	–	–	–	O=[N+]([O-])c1ccc(O)c2ncccc12	Activity (Cathepsin B [11]): 24.7%; Activity (Cathepsin B [12]): 21.9%
–	–	–	–	34	201	N#CCNC(=O)c1ccc2c([N+](=O)[O-])cc([N+](=O)[O-])c(O)c2n1	Ki (Cathepsin B [13]; read-out: Ki): 29 µM; Ki (Cathepsin B [7]): 160 µM; Ki (Cathepsin B [8]): 160 µM
–	–	–	–	–	–	CC(=O)c1ccc(-c2cc(-c3ccc([N+](=O)[O-])c4cccnc34)c(-c3ccc(C(C)=O)cc3)o2)cc1	Ki (Cathepsin B [14]): Not Active; Ki (Cathepsin B [15]): Not Active; Ki (Cathepsin B [16]): 39 µM; Ki (Cathepsin B [17]): 13 µM
102	205	263	205	–	–	CN(CC#N)C(=O)c1ccc2c([N+](=O)[O-])ccc(O)c2n1	–
200	181	41	181	–	–	COCCN(CC1CCN(Cc2nc3ccccc3s2)CC1)C(=O)c1cc([N+](=O)[O-])c2cccnc2c1O	–
182	–	64	–	32	185	N#CCN(Cc1ccccc1)C(=O)c1cc([N+](=O)[O-])c2cccnc2c1O	inhibition (Cathepsin B [9]): < 10%; Ki (Cathepsin B [13]; read-out: Ki): 132 µM; Activity (U-87 MG): Non-Toxic; Activity (MCF-10A-neoT [18]): Non-Toxic; inhibition (Cathepsin B [19]): 60%
341	–	122	–	109	257	CN(CC#N)C(=O)c1ccc2c([N+](=O)[O-])cc([N+](=O)[O-])c(O)c2n1	–
–	–	–	–	–	–	CC(=O)c1ccc(-c2occc2-c2ccc([N+](=O)[O-])c3cccnc23)cc1	Ki (Cathepsin B [14]): Not Active; Ki (Cathepsin B [15]): Not Active; Ki (Cathepsin B [16]): 46 µM; Ki (Cathepsin B [17]): 11 µM
142	214	68	214	–	–	N#Cc1ccc2c([N+](=O)[O-])ccc(O)c2n1	Ki (Cathepsin B [13]; read-out: Ki): 123 µM
157	154	66	154	–	–	N#CC1(NC(=O)c2ccc3c([N+](=O)[O-])ccc(O)c3n2)CC1	–
181	–	99	–	77	469	Cc1ccc2c([N+](=O)[O-])ccc(O)c2n1	Activity (MCF-10A-neoT [20]): inactive; inhibition (Cathepsin B [21]): 80%; Ki (Procathepsin L): 122 µM; Ki (Cathepsin B [13]; read-out: Ki): 153 µM; Activity (U-87 MG): Non-Toxic; Ki (Pro-cathepsin H [22]): 89 µM; Activity (MCF-10A-neoT [18]): Non-Toxic; inhibition (Cathepsin B [23]): Active; Ki (Pro-cathepsin H [24]): 89 µM
–	–	–	–	–	–	CCCNC(=O)[C@H]1O[C@@H]1C(=O)N[C@H](C(=O)N1CCC[C@H]1C(=O)OC)[C@@H](C)CC	inhibition (Cathepsin B [9]): Active
–	185	–	185	–	–	N#CC1(NC(=O)c2cc([N+](=O)[O-])c3cccnc3c2O)CC1	Ki (Procathepsin L): 195 µM; inhibition (Cathepsin B [9]): 15%; Activity (MCF-10A-neoT [10]): 70%; Ki (Cathepsin B [13]): Not Active; Activity (U-87 MG): Non-Toxic; Ki (Pro-cathepsin H [22]): 329 µM; Ki (Cathepsin B [16]): 124 µM; Activity (MCF-10A-neoT [18]): Non-Toxic; Ki (Pro-cathepsin H [24]): 329 µM; inhibition (Cathepsin B [19]): Active
–	–	–	–	18	156	N#CCN(Cc1ccccc1)C(=O)c1ccc2c([N+](=O)[O-])ccc(O)c2n1	Ki (Cathepsin B [16]): 34 µM
180	190	116	190	–	–	N#CCNC(=O)c1ccc2c([N+](=O)[O-])ccc(O)c2n1	–
–	192	–	192	–	–	N#Cc1ccc2c([N+](=O)[O-])cc([N+](=O)[O-])c(O)c2n1	Ki (Cathepsin B [16]): 39 µM
–	–	–	–	35	154	N#CCN(Cc1ccccc1)C(=O)c1ccc2c([N+](=O)[O-])cc([N+](=O)[O-])c(O)c2n1	inhibition (Cathepsin B [9]): inactive; Ki (Cathepsin B [13]; read-out: Ki): 163 µM; Activity (U-87 MG): Non-Toxic; Ki (Cathepsin B [16]): 9 µM; Activity (MCF-10A-neoT [18]): Non-Toxic; inhibition (Cathepsin B [19]): Active
